Hits are enriched below; roughly 3.7% of the tested compounds scored in any of these assays.
FXN GAA850 act – activators of GAA850 frataxin (FXN) promoter; HEK293 lucGAA850 FXN promoter luciferase reporter, 24 h; percent of 10 µM SAHA response; activation, % at 6 µM; hit rate 0.56% among 360,000; AID 540364;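 active = activation above the average of all compounds screened plus 3 SD, cutoff fixed separately per campaign, cut at about 7.5% in these data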
SR-BI uptake up – SR-BI HDL lipid transfer activation. AID 504775. hit rate 0.096% among 320,000. activation, % at 12.5 µM. CHO ldlA[mSR-BI] cells, DiI-HDL uptake fluorescence, 3 h; 100 = double the neutral-control signal;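 active = mean replicate activation of at least 60% and every replicate at or above 60%; inconclusive = mean or all-replicate condition met, but not both; inactive = mean below 60% and not all replicates reaching 60%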
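System: CHO ldlA[mSR-BI] cells / Medium: HEPES-buffered (25 mM, pH 7.4) F12 plus 0.5% BSA / Probe or stimulus: labelled HDL, 10 µg/mL / Doses: single compound concentration, delivered by pin transfer / Schedule: 3 h, 37 °C / Measured by: DiI fluorescence, bottom read / Measure: cell-associated DiI fluorescence as measure of HDL uptake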
JMJD2C inh – human JMJD2C demethylase inhibition. GST-JMJD2C(1-420) H3K9me3 demethylation, DELFIA europium. hit rate 0.069% among 330,000. Q9H3R0. inhibition, % at 2.35 µM;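 active = more than half of a compound's replicate wells show inhibition beyond 50%, single wells judged on their own value; inconclusive = some, but no more than half, of replicates pass 50% inhibition; inactive = no replicate passes 50% inhibition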;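 note: signal counts dimethyl H3K9 product captured on neutravidin plate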
Target sequence (Q9H3R0 1-420 limits assumed): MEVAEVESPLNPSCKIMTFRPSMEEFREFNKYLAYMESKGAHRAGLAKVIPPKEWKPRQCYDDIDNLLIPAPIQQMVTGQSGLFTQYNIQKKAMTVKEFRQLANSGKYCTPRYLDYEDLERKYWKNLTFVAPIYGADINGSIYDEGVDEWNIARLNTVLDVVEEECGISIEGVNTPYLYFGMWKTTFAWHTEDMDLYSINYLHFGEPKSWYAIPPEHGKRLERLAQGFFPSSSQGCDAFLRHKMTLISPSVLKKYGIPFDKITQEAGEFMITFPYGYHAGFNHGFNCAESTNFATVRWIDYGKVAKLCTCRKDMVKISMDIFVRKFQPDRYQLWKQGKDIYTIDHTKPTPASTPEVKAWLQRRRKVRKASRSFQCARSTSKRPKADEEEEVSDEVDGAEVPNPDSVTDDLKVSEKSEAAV
AHR act – activators of human aryl hydrocarbon receptor | AHR-responsive luciferase reporter cells, luminescence | hit rate 2.5% among 320,000 | activation, % at 5 µM | P35869; in the data active = activation above about 47%
SR-BI DiI inh – mouse SR-BI HDL lipid transfer inhibition | Q61009 | ldlA[mSR-BI] CHO cells, DiI-HDL uptake fluorescence, 3 h | inhibition, % at 12.5 µM | hit rate 0.96% among 320,000;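 active = mean replicate inhibition of at least 70% and a set share of replicates each scoring 70 or more; inconclusive = meets just one of the two criteria; inactive = fails both criteria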
AHR act confirm – human AHR activation, confirmation | shares compounds with AHR act | hit rate 87% among 2,300 | AID 2845 | human cells, AHR-responsive luciferase reporter, luminescence | activation, % at 9 µM; in the data active = activation above about 49%;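 note: HepG2 hepatoma cells carrying a DRE-driven firefly luciferase reporter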
PXR counter – counter-screen for AHR activators: human PXR activators | shares compounds with AHR act | AID 434939 | hit rate 88% among 2,300 | activation, % at 11.6 µM | cell-based PXR reporter, luciferase luminescence; in the data active = activation above about 11%;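 note: human hepatoma DPX-2 cells expressing full-length human PXR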
Each line names hits and unclear results; the compound was inactive in the other large screens (follow-up assays come after a bar, where shown).

Cc1cccc(N2C(=O)CN=C2Nc2nc(C)cc(C)n2)c1	AHR act 92 | AHR act confirm 82 | PXR counter 25
COc1cccc(-c2nc(-c3ccc(Br)o3)no2)c1	AHR act 86 | AHR act confirm 136 | PXR counter 28
Cc1ccc(-c2nsc(SCC(=O)Nc3ccc4c(c3)OCO4)n2)cc1	none
COc1ccc(-c2cnc3cccnn23)cn1	none (no result: SR-BI uptake up, JMJD2C inh, AHR act, SR-BI DiI inh)
CCOC(=O)Cn1cnc2scc(-c3ccc(C)cc3)c2c1=O	none
Cc1ccccc1NC(=O)COC(=O)c1ccc(S(C)(=O)=O)c([N+](=O)[O-])c1	none
Cc1ccc(NC(=O)C2CC(=O)N(C(C)C)C2)cc1Cl (stereo not given)	none
Cc1noc(C(=O)Nc2ccc3c(c2)OCO3)c1Cl	AHR act 125 (no result: SR-BI uptake up, SR-BI DiI inh) | AHR act confirm 148 | PXR counter 26
O=C(NNS(=O)(=O)c1ccc(Cl)cc1)c1sccc1-n1cccc1	none
O=c1[nH]c(/C=C2\C=Nc3ccccc32)c(O)n1Cc1ccccc1F	none
O=C(NCC1CC1)c1cc(-c2ccccc2)nn1CC1CC(c2cccnc2)=NO1 (stereo not given)	none
CC(C)CNC(=S)N(CCN(C)C)Cc1cc2cc3c(cc2[nH]c1=O)OCO3	none
CC(C)Oc1ccccc1/C=N/NC(=O)c1ccc(F)cc1	none
O=C(NC(=S)Nc1ccc(NC(=O)c2cccs2)cc1)c1cc2ccccc2o1	none
O=C(Nc1ccccc1N1CCN(C(=O)c2ccc(Cl)cc2)CC1)c1cccc([N+](=O)[O-])c1	AHR act 127 | AHR act confirm 102 | PXR counter 87
CC(=O)/C(=N/Nc1ccc(Br)cc1)Sc1cccc2cccnc12	AHR act 125 | AHR act confirm 116 | PXR counter 180
O=C(COC(=O)c1cccc(S(=O)(=O)N2CCOCC2)c1)Nc1ccc2c(c1)OCO2	none
CC(=O)c1ccccc1C(=O)N1CCCC(N2CCN(Cc3ccc4c(c3)OCO4)CC2)C1 (stereo not given)	none
Cc1cccc(Nc2nc(-c3ccc(F)c(C)c3)cs2)n1	AHR act 95 | AHR act confirm 134 | PXR counter 34
O=C(Nc1ccn(Cc2ccccc2)n1)c1ccc2c(c1)OCO2	AHR act 112 | AHR act confirm 77 | PXR counter 43
CCn1c2ccccc2c2nc3cc(OC)c(OC)cc3nc21	AHR act 115 | AHR act confirm 96 | PXR counter 63
COc1ccc(-c2sc3cc(OC)c(OC)cc3c2C#CC(C)(C)O)cc1	none
O=C(Nc1ccccc1)c1cc2ccccc2o1	AHR act 93 | AHR act confirm 68 | PXR counter 21
CC(=O)Cc1cc(O)c2ccccc2c1OC(=O)c1ccccc1	AHR act 93 | AHR act confirm 98 | PXR counter 16
COC(=O)c1ccc(/C=N/Nc2nc(-c3ccc(C)cc3)cs2)cc1	none
O=C(COC(=O)Cc1ccc(Br)cc1)NCC1CCCCC1	none
NC1=NC(=O)/C(=C/c2ccc(-c3ccc(S(N)(=O)=O)cc3)o2)S1	AHR act 121 | AHR act confirm 88 | PXR counter 16
Cn1c(C(O)c2ccc(Cl)cc2)nc(Cl)c1Cl (stereo not given)	AHR act 88 | AHR act confirm 114 | PXR counter 71
Cc1cccc(NC(=O)c2cnc3sccn3c2=O)n1	AHR act 168 | AHR act confirm 135 | PXR counter 14
CC(=O)c1cc(C)c(OC(=O)c2ccccc2)c(C)c1	none (no result: JMJD2C inh, AHR act)
Fc1cccc2sc(Nc3nc4cc5c(cc4s3)OCO5)nc12	AHR act 130 | AHR act confirm 121 | PXR counter 12
NC(=O)c1c(NC(=O)c2ccccc2F)sc2c1CCCC2	AHR act 205 | AHR act confirm 104 | PXR counter 28
CCOC(=O)C1CCN(C(=O)COc2ccc3c(C)cc(=O)oc3c2)CC1	none
CC(=O)Nc1c(C(=O)C2CC2)oc2ccccc12	none
FCCCOc1ccc(-c2nccc(-c3ccc(F)cc3)n2)cc1	none
Fc1ccc(N2CCN(c3nc(-c4ccco4)cc(C(F)(F)F)n3)CC2)cc1	AHR act 115 | AHR act confirm 105 | PXR counter 14
N/C(=N\OC(=O)c1ccc(Cl)cc1[N+](=O)[O-])c1cccnc1	AHR act 90 | AHR act confirm 91 | PXR counter 15
O=C1C=CC(=O)N1c1cccc(-c2ccccc2)c1	none
O=c1cc(N2CCN(c3ccc(F)cc3)CC2)[nH]c(=O)n1Cc1ccc(F)cc1	none
COc1cc2c(cc1NC(=O)CCC(=O)O)oc1ccccc12	none
Cc1ccc(-c2noc(-c3ccccc3Br)n2)cc1	AHR act 126 (no result: JMJD2C inh) | AHR act confirm 120 | PXR counter 18
Cc1ccc(S(=O)(=O)N/N=C/c2c(C)nn(-c3ccccc3)c2C)cc1	none
COc1ccc(Nc2nc3ccccc3n3nnnc23)cc1	AHR act 99 | AHR act confirm 103 | PXR counter 29
O=C(COC(=O)c1c2c(nc3ccccc13)/C(=C/c1cccc([N+](=O)[O-])c1)CCC2)NC1CCS(=O)(=O)C1 (stereo not given)	none
O=C(N/N=C/c1ccc(Cl)c([N+](=O)[O-])c1)c1cc(-c2ccc3c4c(cccc24)CC3)n[nH]1	none
c1coc(C2Nc3ccccc3-c3nc4ccccc4n32)c1 (stereo not given)	AHR act 129 | AHR act confirm 49 | PXR counter 71
O=C(Nc1ccccc1N1CCCC1)c1ccc([N+](=O)[O-])cc1Cl	AHR act 91 | AHR act confirm 87 | PXR counter 212
Cc1ccc(C(=O)Nc2cccc(-c3ccc(N4CCOCC4)nn3)c2)cc1	none
CC(=O)c1ccc(Nc2nc(-c3cccnc3)cs2)cc1	none (no result: AHR act)
CCn1c2ccccc2c2cc(NC(=O)COc3ccc(OC)cc3)ccc21	none
Cc1ccc(-c2csc3ncnc(N4CCN(C(=O)c5ccco5)CC4)c23)cc1	none
O=C(Nc1ccc2c(c1)OCO2)Nc1ccc2c(c1)OCO2	AHR act 106 | AHR act confirm inactive | PXR counter 28
O=C(Nc1ccon1)c1cnc2sccn2c1=O	AHR act 139 | AHR act confirm 107
CCOc1ccc(Nc2nc(-c3cccnc3)cs2)cc1	AHR act 115 | AHR act confirm 181 | PXR counter 14
C=CCn1c(=O)c(C(=O)NC2CC2)c(O)c2cc(OC)c(OC)cc21	AHR act 102 | AHR act confirm inactive | PXR counter 30
O=C(Nc1ccccc1)c1oc2ccccc2c1NC(=O)C1CC1	AHR act 103 | AHR act confirm inactive | PXR counter 51

Bioassay records as filed in PubChem BioAssay.
